Measurements: paper PMC3181111 (ACS chemical neuroscience, 2011)

System: male C57BL/6J mice
Assay: Mouse tail suspension test
Format: in vivo
Conditions: 30 minutes, vs water vehicle
Outline: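 Mice suspended by the tail with adhesive tape from a metal bar 30 cm high. Drugs given i.p. 30 min before testing. Reference inhibitors were in sterile water; test compounds were in DMSO at 2% (0.01 mL/g) or 100% (0.002 mL/g). Immobility time was scored by a blinded observer from 6-min video, n = 7–9, with one-way ANOVA and Tukey posthoc.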

Structure (SMILES) | Immobility time in tail suspension test (3 mg/kg i.p.) | Immobility time in tail suspension test (10 mg/kg i.p.)
CNCCCN1c2ccccc2CCc2ccccc21 [desipramine] | decreased immobility times | 
COCCCC/C(=N\OCCN)c1ccc(C(F)(F)F)cc1 [fluvoxamine] |  | decreased immobility times
